What is called IC50 is the midpoint of a concentration-inhibition curve. What is called CLint scaled is the capacity of the preparation to metabolise the compound, expressed as a volume cleared per time. The low end stands for slow turnover, the high end for rapid turnover. Usually clearance stands for a measure of how efficiently the substance is removed, as volume per time. Low readings indicate inefficient removal, high ones efficient removal.

Series [1] concerns pAKT in T47D (PI3Kα^H1047R) cells. Description: pAKT AlphaLISA assay, T47D. In kind it is cell-based. The note with it: for IC50: Homo sapiens, T47D, 24 h, read-out: pAKT AlphaLISA IC50 T47D, T47D (PI3Kα^H1047R), inhibition of pAKT formation after 24 h of treatment. (In general: In Alpha technology, singlet oxygen from a donor bead excites a nearby acceptor bead.)
Series [2] has as its system pAKT in SKBR3 (PI3Kα^WT) cells. Description: pAKT AlphaLISA assay, SKBR3. The note with it: Homo sapiens, SK-BR-3, 24 h, read-out: pAKT AlphaLISA IC50 SKBR3. In kind it is cell-based.
In series [3] the test system is T47D (PI3Kα^H1047R) cells. The series can be described thus: Viability assay. In kind it is cell-based. To be noted: for viability selectivity 1047R/WT IC50: T47D vs SKBR3 viability IC50.
Series [4] can be described thus: Intrinsic clearance in human hepatocytes. In kind it is in vitro ADME.
Series [5] can be described thus: Intrinsic clearance in mouse hepatocytes. Format: in vitro ADME. In a few lines: (§1)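 CLint was derived by scaling in vitro half-lives measured in pooled hepatocytes.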
Series [6] in a line: Intrinsic clearance in rat hepatocytes. Format: in vitro ADME. In a few lines: as §1
Series [7] is described as follows: Intrinsic clearance in dog hepatocytes. Format: in vitro ADME. In short, it runs like this:
as §1

The nature of the next series: Mouse pharmacokinetics. Format: in vivo, CD-1 Mouse.
The nature of another series: Rat pharmacokinetics. In kind it is in vivo. To be noted: male, Sprague-Dawley, plasma, iv, 3 mg/kg.
Series [8] has as its system pAKT in HCC1954 tumors (PI3Kα^H1047R). Description: Single dose pharmacodynamic study, HCC1954 tumor model. Format: in vivo, mouse. The note with it: PO 100 or 300 mg/kg single dose. In short, it runs like this:
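Mice carried xenografts of HCC1954, an ER-/HER2+ human breast tumour line with endogenous PI3Kα H1047R. They received a single dose of test compound, and tumour pAKT modulation was measured at 1 h and at 8 h post dose.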

The nature of series [9]: Metabolite ID in human hepatocytes. In kind it is in vitro ADME.

Consider `Cc1cc([C@@H](C)Nc2ccc(Cl)cc2C(=O)O)c2nc(N3CCC(F)(F)CC3)c(C#N)c(=O)n2c1` [Compound 24], for which, in [1], the IC50 was found to be 15 nM.

Take `Cc1cc([C@@H](C)Nc2ccccc2C(=O)O)c2nc(N3CCCCC3)c(C(N)=O)c(=O)n2c1` [Compound 14]: the IC50 in [1] and in [2] was more than 10000 nM in each case.

In the case of `Cc1cc([C@@H](C)Nc2ccccc2C(=O)O)c2nc(N3CCCCC3)c(C)c(=O)n2c1` [Compound 8], the IC50 in [1] is 3 nM; in series [2] it was 1460 nM. Besides, the “viability selectivity 1047R/WT IC50” value in [3] is reported as more than 83.

For `Cc1cc([C@@H](C)Nc2ccccc2C(=O)O)c2nc(N3CCCCC3)c(C(F)(F)F)c(=O)n2c1` [Compound 13], the IC50 in series [1] is 28 nM; in series [2], more than 10000 nM.

With `Cc1cc(C(C)Nc2ccccc2C(=O)O)c2nc(N3CCCCC3)ncc2c1` (stereo not shown) [Compound 10], the IC50 in series [1] was 2540 nM.

Take `Cc1cc([C@@H](C)Nc2ccccc2C(=O)O)c2nc(N3CCCCC3)c(C#N)c(=O)n2c1` [Compound 12]: the IC50 in series [1] came out at 1 nM; in series [2], 4740 nM. In addition, the “fold more potent than 8” value in series [1] (pAKT T47D) is reported as 3 fold. Moreover, in series [4] (Clint human hepatocytes), the “fold more stable in human hepatocytes than 8” value is given as 4 fold.

On to `Cc1cc([C@@H](C)Nc2ccccc2C(=O)O)c2nc(N3CCCCC3)c(F)c(=O)n2c1` [Compound 11], for which the values for the IC50 in series [1] and in series [2] were 0.3 nM and more than 10000 nM, respectively.

Consider `Cc1cc([C@@H](C)Nc2ccccc2C(=O)O)c2nc(N3CCCCC3)cc(=O)n2c1` [Compound 7], for which the IC50 was 78 nM in series [1] and 5890 nM in series [2]. In addition, in series [3], the “viability selectivity 1047R/WT IC50” value is more than 9.

`Cc1cc([C@@H](C)Nc2ccccc2C(=O)O)c2nc(N3CCC(F)(F)CC3)c(C#N)c(=O)n2c1` [Compound 17, (R)-2-((1-(3-Cyano-2-(4,4-difluoropiperidin-1-yl)-7-methyl-4-oxo-4H-pyrido[1,2-a]pyrimidin-9-yl)ethyl)amino)benzoic Acid]: in series [4], the “fold decrease of intrinsic clearance in human hepatocytes compared to 12” value came out at 3 fold. In addition, the CLint scaled came out at 304 mL/min/kg in series [5], 70 mL/min/kg in [6] and 104 mL/min/kg in series [7]. Further, the clearance in “Mouse pharmacokinetics” (female, CD-1, mouse, plasma, iv, 3 mg/kg) worked out at 180 mL/min/kg; in “Rat pharmacokinetics”, 46 mL/min/kg. The bioavailability in rodents in the series “Mouse pharmacokinetics” (rodents (mouse and rat)) is given as 48–57 %F. The “pAKT inhibition after oral dosing” value in series [8] is “negligible inhibition of pAKT”. Moreover, the “metabolite identified in human hepatocytes” value in [9] is “glucuronidation of the benzoic acid was the only discernible metabolite”.

For `Cc1cc(C(C)Nc2ccccc2C(=O)O)c2nc(N3CCC(C)(C)CC3)n(C)c(=O)c2c1` (stereo not shown) [Compound 9], in [1], the IC50 is 179 nM. In series [3] (T47D viability), the “fold decrease in potency (viability) compared to compound 4” value amounted to 39 fold.

`Cc1ccccc1C1NC(=O)c2cc(NC3COC3)cc(NC(=O)c3csc4ccccc34)c21` (stereo not shown) [Compound 5, reference compound]: the figures for the IC50 in [1] and in series [2] were 332 nM and 115 nM, respectively.

As for `Cc1cc([C@@H](C)Nc2ccccc2C(=O)O)c2nc(C3CCC(F)(F)CC3)c(C#N)c(=O)n2c1` [Compound 19], the “fold loss in potency in T47D cellular viability assay” value in [3] (on replacing the piperidine nitrogen (4,4-difluorocyclohexane)) stood at 5 fold.

As for `Cc1cc([C@@H](C)Nc2ccccc2C(=O)O)c2oc(N3CCC(C)(C)CC3)c(C)c(=O)c2c1` [Compound 4, reference compound], the IC50 in [1] amounted to 3 nM; in [2], 3180 nM.

The record behind these values is article PMC10983000 (Journal of Medicinal Chemistry, 2024).
